Measured values published in paper PMC5934316 (Oncogene, 2018).
Where two headings read alike, the source gives them in different places.

Columns and labels:
[1] = test system: STAT3-dependent luciferase reporter; assay: STAT3-dependent luciferase reporter assay; assay type: cell-based, human; conditions: for STAT3-dependent luciferase expression: MDA-MB-231 cells, Figure 1B
Method in brief: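 MDA-MB-231 cells stably carrying a STAT3-dependent luciferase reporter were treated with DMSO or test compound. Dose-response used graded concentrations; the time course used 2 μM for varying times. Luciferase activity was then measured with a commercial kit. Experiments were run at least three times.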

MDA-MB-231 [2] = assay: MTT survival assay; assay type: cell-based; conditions: Homo sapiens, read-out: IC50, survival
Method in brief: (§1)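 Breast cancer lines were cultured in DMEM + 10% FBS at 37 °C, 5% CO2. Cells were seeded at 3–4×10^3 per well in 96-well plates and treated with graded test-compound concentrations for 48 or 72 h. Viable cells were then measured by MTT. Experiments were run at least three times.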

breast cancer cells = assay: MTT survival assay, summary over breast cancer cells; assay type: cell-based; conditions: Homo sapiens, 72 h, read-out: IC50 for breast cancer cells
Method in brief: as §1

STAT3 [3] = target: T1, STAT3 (Homo sapiens, UniProt P40763); assay type: cell-based
T1 sequence (P40763 whole entry): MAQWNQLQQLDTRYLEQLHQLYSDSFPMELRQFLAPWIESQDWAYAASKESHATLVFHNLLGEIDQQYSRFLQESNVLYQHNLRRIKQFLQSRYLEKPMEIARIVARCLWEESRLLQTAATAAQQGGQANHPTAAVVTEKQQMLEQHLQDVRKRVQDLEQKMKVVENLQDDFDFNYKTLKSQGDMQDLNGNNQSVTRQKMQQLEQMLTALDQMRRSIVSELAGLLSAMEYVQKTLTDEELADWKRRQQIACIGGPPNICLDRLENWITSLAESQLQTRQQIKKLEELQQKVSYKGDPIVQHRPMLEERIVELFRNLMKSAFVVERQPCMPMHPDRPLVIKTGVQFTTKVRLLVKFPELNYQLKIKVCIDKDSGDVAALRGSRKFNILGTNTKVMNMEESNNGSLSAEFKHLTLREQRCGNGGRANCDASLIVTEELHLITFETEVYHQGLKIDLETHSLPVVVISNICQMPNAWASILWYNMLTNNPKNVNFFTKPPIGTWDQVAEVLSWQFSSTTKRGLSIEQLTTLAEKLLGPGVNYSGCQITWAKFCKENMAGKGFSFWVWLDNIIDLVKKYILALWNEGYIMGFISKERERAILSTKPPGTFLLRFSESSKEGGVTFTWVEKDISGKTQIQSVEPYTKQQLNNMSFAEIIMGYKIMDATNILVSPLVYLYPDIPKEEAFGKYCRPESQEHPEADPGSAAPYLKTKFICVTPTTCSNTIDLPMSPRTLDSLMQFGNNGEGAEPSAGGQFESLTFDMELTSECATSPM
Method in brief: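 In MDA-MB-231 cells, constitutive pSTAT3 was assessed after graded doses for 24 h or 2 μM over time, with actin as loading control. For IL-6 induction, serum-starved cells were pretreated, then given IL-6. Localisation after 24 h used methanol/acetone-fixed, Triton-permeabilised cells stained for (p)STAT3 with Alexa555 secondary and DAPI (confocal), or fractionation with histone/actin markers. Dimers were resolved by non-denaturing PAGE and Western blot.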

[4] = test system: STAT3 target genes, cyclin D1 and Bcl-xL; assay: Real-time RT-PCR and Western blot of STAT3 target genes in MDA-MB-231 cells; assay type: cell-based, human; conditions: mRNA by real-time RT-PCR and protein by Western blot
Method in brief: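 MDA-MB-231 cells were treated with graded test-compound concentrations. Cyclin D1, Bcl-xL and STAT3 mRNAs were measured by SYBR Green real-time RT-PCR and quantified by 2ΔΔCt against GAPDH (n=3). For protein, cells were treated for 24 h, then analysed by SDS-PAGE/PVDF Western blot with HRP secondaries and ECL on film, using actin as loading control.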

[5] = test system: MDA-MB-231 and MCF-7 cells; assay: JC-1 mitochondrial membrane potential assay; assay type: cell-based, human; conditions: JC-1, 24 hours, both cell lines
Method in brief: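 MDA-MB-231 and MCF-7 cells were exposed to graded test-compound concentrations for 24 h. They were then stained with JC-1 (5 μg/mL) for 30 min at 37 °C, washed in PBS and analysed by flow cytometry. Δψm was taken as the ratio of red (aggregate) to green (monomer) fluorescence. Experiments were run at least three times.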

JAK2 = JAK2 (Homo sapiens, UniProt O60674); assay: Western blot of JAK2 Tyr1007/1008 phosphorylation in MDA-MB-231 cells; assay type: cell-based
Sequence of JAK2 (O60674 whole entry): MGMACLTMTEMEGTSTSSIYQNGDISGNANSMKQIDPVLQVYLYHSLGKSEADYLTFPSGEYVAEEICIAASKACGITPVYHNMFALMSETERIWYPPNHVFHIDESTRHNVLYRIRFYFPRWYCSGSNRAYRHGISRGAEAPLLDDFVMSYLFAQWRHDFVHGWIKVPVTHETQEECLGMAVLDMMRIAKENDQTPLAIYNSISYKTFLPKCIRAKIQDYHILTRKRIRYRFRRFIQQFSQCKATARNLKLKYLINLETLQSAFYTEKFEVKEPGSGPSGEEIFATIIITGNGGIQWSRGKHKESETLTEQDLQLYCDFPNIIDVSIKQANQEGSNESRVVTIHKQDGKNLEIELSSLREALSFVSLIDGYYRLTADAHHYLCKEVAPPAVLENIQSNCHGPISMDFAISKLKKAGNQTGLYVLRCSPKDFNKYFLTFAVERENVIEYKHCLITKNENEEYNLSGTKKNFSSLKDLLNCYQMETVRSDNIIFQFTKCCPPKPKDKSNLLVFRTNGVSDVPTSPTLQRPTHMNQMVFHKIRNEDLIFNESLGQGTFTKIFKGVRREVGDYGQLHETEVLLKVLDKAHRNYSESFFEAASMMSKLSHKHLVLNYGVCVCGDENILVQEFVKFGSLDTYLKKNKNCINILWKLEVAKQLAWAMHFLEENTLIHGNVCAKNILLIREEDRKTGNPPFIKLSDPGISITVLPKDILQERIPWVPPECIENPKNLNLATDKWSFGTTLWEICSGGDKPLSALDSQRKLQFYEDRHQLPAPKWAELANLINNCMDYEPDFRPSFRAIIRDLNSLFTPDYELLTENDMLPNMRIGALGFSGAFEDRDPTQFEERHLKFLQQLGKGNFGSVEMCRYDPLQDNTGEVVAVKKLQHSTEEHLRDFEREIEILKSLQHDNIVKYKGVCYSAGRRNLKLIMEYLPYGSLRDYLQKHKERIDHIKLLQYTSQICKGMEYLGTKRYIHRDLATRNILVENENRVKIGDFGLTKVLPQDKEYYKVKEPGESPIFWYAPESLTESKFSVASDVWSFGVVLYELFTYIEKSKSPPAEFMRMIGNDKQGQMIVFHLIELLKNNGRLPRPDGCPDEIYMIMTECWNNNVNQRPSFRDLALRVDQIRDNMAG
Method in brief: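 MDA-MB-231 cells were treated with test compound, and lysates were analysed by SDS-PAGE/PVDF Western blot. Blots were probed for total and Tyr1007/1008-phosphorylated JAK2, detected with HRP secondaries and ECL on film.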

MCF7 [6] = assay: Annexin V-FITC/PI apoptosis assay; assay type: cell-based, human
Method in brief: (§2)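 Cells grown in DMEM with 10% FBS at 37 °C, 5% CO2. Seeded at 3×10^5 cells/well in 6-well plates and exposed to test compound for 24 h. Stained with annexin V-FITC and propidium iodide and analysed by flow cytometry. Annexin V+/PI− plus double-positive cells were counted as apoptotic. Experiments were run at least three times.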

MDA-MB-231 xenografts = assay: In-vivo efficacy, xenograft tumors; set-up: species or system mice
Method in brief: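 Donor xenograft: 1×10^7 MDA-MB-231 cells injected s.c. into a 5-week-old female Balb/c nude mouse and grown 2 weeks. ~1.5-mm pieces were implanted s.c. in 4–6-week-old female nude mice. At ~100 mm3, five mice per group received vehicle, test compound or vincristine 0.6 mg/kg IP every 3 days for 18 days. Tumour volume was measured blinded every 3 days. IHC covered total/Tyr705-phosphorylated STAT3 and cleaved caspase 3.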

STAT3 [7] = target: T1, STAT3; assay: Pull-down assay with immobilized BMA097, MDA-MB-231 cell lysate; assay type: binding
Method in brief: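 Test compound was coupled to CNBr-activated Sepharose 4B and blocked with 10% milk in binding buffer (20 mM Tris-HCl pH 8.0, 150 mM KCl, 1 mM EDTA, 15% glycerol, 0.5% NP-40, 0.2 mM PMSF, protease inhibitors). Beads were mixed with MDA-MB-231 lysate. For competition, lysate was first incubated 30 min at 37 °C with DMSO, 400 μM free compound or an irrelevant compound. For elution, bound material was incubated 1 h with the same agents. Read-out was SDS-PAGE and STAT3 Western blot.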

MDA-MB-231 [8] = assay: Annexin V-FITC/PI apoptosis assay; assay type: cell-based, human
Method in brief: as §2

MCF7 [9] = assay: MTT survival assay; assay type: cell-based; conditions: Homo sapiens, read-out: IC50, survival
Method in brief: as §1

MTT survival assay = assay type: cell-based; conditions: human, MCF10A cells, IC50, cytotoxicity
recombinant STAT3 = assay: Pull-down assay with immobilized BMA097, purified recombinant STAT3 proteins; assay type: binding; conditions: silver staining
Method in brief: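 Purified recombinant STAT3 deletion proteins were mixed with test compound immobilised on CNBr-activated Sepharose 4B, after milk blocking in Tris-HCl pH 8.0/KCl/NP-40 binding buffer. Pulled-down material was separated by SDS-PAGE and detected by silver staining or STAT3 Western blot.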

[10] = Body weight in xenograft study; assay type: in vivo, mice
Method in brief: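 MDA-MB-231 tumour pieces (~1.5 mm) from a donor xenograft were implanted s.c. in the left flank of 4–6-week-old female Balb/c nude mice. At ~100 mm3, mice were randomised (5/group) to vehicle, 10 or 40 mg/kg test compound, or 0.6 mg/kg vincristine. Dosing was IP every 3 days for 18 days, with body weight recorded every 3 days.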

MDA-MB-468 = assay: MTT survival assay; assay type: cell-based; conditions: Homo sapiens, read-out: IC50, survival
Method in brief: as §1

CCn1cc(C2=C(c3cn(CCC#N)c4ccccc34)C(=O)NC2=O)c2ccccc21 [BMA016, 2-(1-ethyl-1H-indol-3-yl)-3-[1-(2-cyanoethyl)-1H-indol-3-yl]maleimide]
STAT3-dependent luciferase expression [1]: significantly inhibited

CCn1cc(C2=C(c3cn(CCCC#N)c4ccccc34)C(=O)NC2=O)c2ccccc21 [BMA019, 2-(1-ethyl-1H-indol-3-yl)-3-[1-(3-cyanopropyl)-1H-indol-3-yl]maleimide]
STAT3-dependent luciferase expression [1]: significantly inhibited

CCn1cc(C2=C(c3cn(CCCCC#N)c4ccccc34)C(=O)N(CO)C2=O)c2ccccc21 [BMA088, N-hydroxymethyl-2-(1-ethyl-1H-indol-3-yl)-3-[1-(4-cyanobutyl)-1H-indol-3-yl] maleimide]
STAT3-dependent luciferase expression [1]: no inhibition

N#CCCCn1cc(C2=C(c3cn(CCCC#N)c4ccccc34)C(=O)NC2=O)c2ccccc21 [BMA097, 2,3-bis[1-(3-cyanopropyl)-1H-indol-3-yl]maleimide]
IC50 (MDA-MB-231 [2]; MDA-MB-231, 48 h): 3.6 µM | IC50 (MDA-MB-231 [2]; MDA-MB-231, 72 h): 0.9 µM | IC50 (breast cancer cells): 0.9 to 3.9 µM | level of total STAT3 (STAT3 [3]): little effect | phosphorylation of Ser727 of STAT3 (STAT3 [3]): did not affect | phosphorylation of Tyr705 of STAT3 (STAT3 [3]; constitutive, dose- and time-dependent): inhibits | nucleus-localized STAT3 (STAT3 [3]; immunofluorescence and fractionation, 24 hrs): disappeared | STAT3 dimerization (STAT3 [3]; non-denaturing PAGE, dose- and time-dependent): inhibited | IL-6-induced phosphorylation and activation of STAT3 (STAT3 [3]; serum-starved MDA-MB-231 cells): reduced | expression of STAT3 target genes, cyclin D1 and Bcl-xL [4]: inhibited | mitochondrial membrane potential (Δψm) [5]: induced Δψm loss | level of total JAK2 (JAK2): no effect | JAK2 phosphorylation/activation (JAK2; Tyr1007/1008): does not inhibit | total annexin V-positive cells (MCF7 [6]; 2 μM BMA097, 24 hrs): 34.2% | total annexin V-positive cells (MCF7 [6]; 4 μM BMA097, 24 hrs): 48.1% | growth and final weight of MDA-MB-231 xenograft tumors (MDA-MB-231 xenografts; 10 mg/kg IP every 3 days for 18 days): significantly reduced | growth and final weight of MDA-MB-231 xenograft tumors (MDA-MB-231 xenografts; 40 mg/kg IP every 3 days for 18 days): significantly reduced | caspase 3 cleavage in xenograft tumors (MDA-MB-231 xenografts; IHC staining): induced | phosphorylated STAT3 in xenograft tumors (MDA-MB-231 xenografts; IHC staining, vs vehicle control): reduced level | STAT3 pull-down by BMA097-conjugated Sepharose (STAT3 [7]; lysate of MDA-MB-231 cells): successfully pulled down STAT3 | competition of STAT3 pulldown by excess free BMA097 (STAT3 [7]; lysate pre-treated with 400 μM BMA097): completely inhibited | IC50 ([1]; Homo sapiens, MDA-MB-231, read-out: IC50, inhibition of STAT3-dependent luciferase expression): ~1.8 µM | STAT3-dependent luciferase expression [1]: significantly inhibited | t1/2, inhibition of STAT3-dependent luciferase expression ([1]; re-synthesized BMA097, time course at 2 μM): ~ 16 hrs | total annexin V-positive cells (MDA-MB-231 [8]; 2 μM BMA097, 24 hrs): 51.9% | total annexin V-positive cells (MDA-MB-231 [8]; 4 μM BMA097, 24 hrs): 63.8% | IC50 (MCF7 [9]; MCF7, 48 h): 6.4 µM | IC50 (MCF7 [9]; MCF7, 72 h): 3.9 µM | IC50 at 48 h (MTT survival assay; 48 hrs): 10.6 µM | IC50 at 72 h (MTT survival assay; 72 hrs): 6.5 µM | pull-down of recombinant STAT3 lacking the TAD domain (ΔTAD-C) (recombinant STAT3): successfully pulled down | pull-down of recombinant STAT3 with further deletion of the SH2 domain (ΔSH2-C) (recombinant STAT3): abolished the binding | weight loss and apparent phenotypic changes in the mouse model ([10]; 40 mg/kg): lack of weight loss | body weight reduction between the control and treatment groups ([10]; 10 and 40 mg/kg IP): no significant differences | IC50 (MDA-MB-468; MDA-MB-468, 48 h): 4 µM | IC50 (MDA-MB-468; MDA-MB-468, 72 h): 1.8 µM

N#CCCCCn1cc(C2=C(c3cn(CCCCC#N)c4ccccc34)C(=O)NC2=O)c2ccccc21 [BMA100, 2,3-bis[1-(4-cyanobutyl)-1H-indol-3-yl] maleimide]
STAT3-dependent luciferase expression [1]: significantly inhibited

N-hydroxy-2-(1-ethyl-1H-indol-3-yl)-3-(1-hydroxy-1H-indol-3-yl)maleimide [BMA127]
STAT3-dependent luciferase expression [1]: least inhibition
